The source of these data is the M2OR odorant receptor database.

Chain of UniProt Q9R0K2 (Q9R0K2 as listed by the source): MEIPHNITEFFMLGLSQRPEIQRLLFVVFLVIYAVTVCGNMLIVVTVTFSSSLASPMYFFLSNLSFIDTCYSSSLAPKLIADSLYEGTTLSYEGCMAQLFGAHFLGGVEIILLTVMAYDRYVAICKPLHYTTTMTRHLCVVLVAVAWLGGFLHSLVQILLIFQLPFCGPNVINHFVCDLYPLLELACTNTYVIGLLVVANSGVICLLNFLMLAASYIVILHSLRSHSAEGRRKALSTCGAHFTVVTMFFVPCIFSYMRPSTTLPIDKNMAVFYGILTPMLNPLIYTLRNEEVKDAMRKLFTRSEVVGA

For one test, the target named is T1, UniProt Q920P2.
T1 sequence (whole entry): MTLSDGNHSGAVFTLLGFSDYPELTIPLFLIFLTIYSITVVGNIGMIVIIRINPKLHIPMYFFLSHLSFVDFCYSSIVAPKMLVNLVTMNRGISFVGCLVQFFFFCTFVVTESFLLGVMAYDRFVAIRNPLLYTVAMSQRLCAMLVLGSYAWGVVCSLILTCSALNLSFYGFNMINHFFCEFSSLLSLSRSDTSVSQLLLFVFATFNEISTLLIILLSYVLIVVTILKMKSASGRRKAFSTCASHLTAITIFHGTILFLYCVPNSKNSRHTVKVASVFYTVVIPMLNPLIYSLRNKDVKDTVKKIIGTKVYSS
The settings on record: stereoisomer not certain. The gist of the method: (§1)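 Each entry records the cell line, G-protein, co-transfected protein and tags used. Methods varied with the source, often transient luciferase assays in mammalian cell lines. A receptor–molecule pair is called responsive (active) if the original authors judged its signal statistically different from baseline and non-responsive (inactive) otherwise.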
`COc1cc(C=O)cc(OC)c1O`: the “odorant receptor agonist call” value is “inactive”.

In the case of `COc1cc(C(=O)O)ccc1O`, the “odorant receptor agonist call” value was “inactive”.

In the case of `CC(C=O)Cc1ccc(C(C)(C)C)cc1` (stereo not drawn), the “odorant receptor agonist call” value is “inactive”.

Take `CC(C)=CCCC(C)=CCO`: the “odorant receptor agonist call” value was “inactive”.

Consider `c1ccccc1`, for which the “odorant receptor agonist call” value is “inactive”.

Another test deals with T2, UniProt Q924H8.
T2 sequence (whole entry): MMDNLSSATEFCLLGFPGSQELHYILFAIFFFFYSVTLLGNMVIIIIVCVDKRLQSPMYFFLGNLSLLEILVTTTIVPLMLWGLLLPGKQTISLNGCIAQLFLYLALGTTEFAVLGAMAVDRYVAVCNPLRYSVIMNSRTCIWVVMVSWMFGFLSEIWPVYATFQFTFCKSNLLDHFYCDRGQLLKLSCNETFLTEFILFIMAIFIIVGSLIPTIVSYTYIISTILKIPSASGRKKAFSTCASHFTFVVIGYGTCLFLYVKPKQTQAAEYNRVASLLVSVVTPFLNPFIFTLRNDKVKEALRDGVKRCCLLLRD
The settings on record: stereoisomer not certain. The gist of the method:
as §1
For the compound `Cc1occc1SSc1ccoc1C`, the “odorant receptor agonist call” value is “inactive”.

Turning to `COc1nccnc1C(C)C`, the “odorant receptor agonist call” value is “inactive”.

For the compound `C=C(CC)CCCC(C)(C)O`, the “odorant receptor agonist call” value was “inactive”.

As to `CC(C)CCN`, the “odorant receptor agonist call” value is “inactive”.

For `CCc1occc(=O)c1O`, the “odorant receptor agonist call” value is “inactive”.

As to `CCCCCCCOC(=O)C(C)C`, the “odorant receptor agonist call” value is “inactive”.

On to `CCOC(=O)CC(C)C`, for which the “odorant receptor agonist call” value was “inactive”.

As to `CCCCCCCCOC=O`, the “odorant receptor agonist call” value was “inactive”.

For the compound `COc1cc(C(=O)O)ccc1O`, the “odorant receptor agonist call” value was “inactive”.

For the compound `CC(C)CS`, the “odorant receptor agonist call” value is “inactive”.

`COc1ccccc1`: the “odorant receptor agonist call” value was “inactive”.

For `CCCCCOC(=O)CCC`, the “odorant receptor agonist call” value is “inactive”.

For the compound `CCCCCCC(C)O` (stereo not drawn), the “odorant receptor agonist call” value is “inactive”.

As for `CC(CC=O)CCCC(C)(C)O` (stereo not drawn), the “odorant receptor agonist call” value was “inactive”.

Regarding `CC1CCC(C(C)C)C(=O)C1` (stereo not drawn), the “odorant receptor agonist call” value is “inactive”.

For the compound `CCC=CCCCCC=O`, the “odorant receptor agonist call” value was “inactive”.

As to `CC(C)=CCCC(C)=CCO`, the “odorant receptor agonist call” value was “inactive”.

Turning to `C=C(C)C1CCC(C)C(O)C1` (stereo not drawn), the “odorant receptor agonist call” value is “inactive”.

With `c1ccccc1`, the “odorant receptor agonist call” value was “inactive”.

For the compound `CCCO`, the “odorant receptor agonist call” value was “inactive”.

Take `CSSCc1ccco1`: the “odorant receptor agonist call” value was “inactive”.

With `CCCCCOC(=O)CC`, the “odorant receptor agonist call” value is “inactive”.

For `CCCCCC(=Cc1ccccc1)C(OC)OC`, the “odorant receptor agonist call” value is “inactive”.

For `CCCCCCC=CC=O`, the “odorant receptor agonist call” value was “inactive”.

For `CCC(C)c1nccnc1OC` (stereo not drawn), the “odorant receptor agonist call” value was “inactive”.

Take `C=C(C)C1CC=C(C)CC1` (stereo not drawn): the “odorant receptor agonist call” value is “inactive”.

As for `C=CC(C)=CCC=C(C)CCC=C(C)C`, the “odorant receptor agonist call” value was “inactive”.

`c1ccc2ncccc2c1`: the “odorant receptor agonist call” value was “inactive”.

Consider `CCSCC`, for which the “odorant receptor agonist call” value was “inactive”.

As to `CCc1ccc(O)cc1`, the “odorant receptor agonist call” value was “inactive”.

Turning to `O=C(OCc1ccccc1)c1ccccc1O`, the “odorant receptor agonist call” value is “inactive”.

For the compound `CC(=O)C1(C)CC2=C(CCCC2(C)C)CC1C` (stereo not drawn), the “odorant receptor agonist call” value was “inactive”.

As to `C=C1C2CCC(C2)C1(C)C` (stereo not drawn), the “odorant receptor agonist call” value was “inactive”.

For the compound `C=CC(=O)CCCCC`, the “odorant receptor agonist call” value is “inactive”.

For a further test, the target named is T3, UniProt Q9EPN9.
T3 sequence (whole entry): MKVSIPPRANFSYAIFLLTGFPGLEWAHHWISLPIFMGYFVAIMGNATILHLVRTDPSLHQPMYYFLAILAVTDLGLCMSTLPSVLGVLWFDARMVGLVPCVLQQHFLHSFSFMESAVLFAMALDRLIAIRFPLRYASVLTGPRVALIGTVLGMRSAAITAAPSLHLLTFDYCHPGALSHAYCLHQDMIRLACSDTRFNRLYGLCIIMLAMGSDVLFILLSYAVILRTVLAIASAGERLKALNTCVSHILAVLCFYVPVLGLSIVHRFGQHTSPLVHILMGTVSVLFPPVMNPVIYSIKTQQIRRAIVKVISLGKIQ
The settings on record: stereoisomer not certain. The gist of the method: as §1
`COc1cc(C(=O)O)ccc1O`: the “odorant receptor agonist call” value was “inactive”.

With `CC(C)=CCCC(C)=CCO`, the “odorant receptor agonist call” value is “inactive”.

As to `c1ccccc1`, the “odorant receptor agonist call” value was “inactive”.

The target of another test is UniProt Q9R0K2. The settings on record: stereoisomer not certain. The gist of the method:
as §1
With `COc1cc(C(=O)O)ccc1O`, the “odorant receptor agonist call” value is “inactive”.

For `CC(C)=CCCC(C)=CCO`, the “odorant receptor agonist call” value was “active”.

On to `c1ccccc1`, for which the “odorant receptor agonist call” value is “inactive”.

Another test has as its target T4, UniProt Q9WU86.
T4 sequence (whole entry): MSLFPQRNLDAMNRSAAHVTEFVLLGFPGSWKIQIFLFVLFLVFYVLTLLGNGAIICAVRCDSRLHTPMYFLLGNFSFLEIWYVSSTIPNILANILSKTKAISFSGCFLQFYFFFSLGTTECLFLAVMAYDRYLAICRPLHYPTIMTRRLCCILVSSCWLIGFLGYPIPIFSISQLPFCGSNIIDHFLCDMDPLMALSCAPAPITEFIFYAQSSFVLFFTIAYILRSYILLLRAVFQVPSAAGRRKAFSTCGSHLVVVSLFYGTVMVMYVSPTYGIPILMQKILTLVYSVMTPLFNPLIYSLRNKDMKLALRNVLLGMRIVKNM
The settings on record: stereoisomer not certain. The gist of the method:
as §1
With `COc1cc(C(=O)O)ccc1O`, the “odorant receptor agonist call” value is “inactive”.

`CC(C)=CCCC(C)=CCO`: the “odorant receptor agonist call” value is “inactive”.

Consider `c1ccccc1`, for which the “odorant receptor agonist call” value was “inactive”.
